Columns and labels:
[1] = Cytotoxicity against HEK293T cells at 10 uM after 48 hrs by cell proliferation assay; type: toxicity, cell-based; details: human, hek-293t
Procedure, shortened: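 HEK 293T cells seeded at 1×10^4 cells/well, treated next day with serially diluted compounds and cultured 48 h; viability read with a cell proliferation assay kit per manufacturer's instructions. Footnote reports testing at a final concentration of 10 μM.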

[2] = tested on: Human immunodeficiency virus 1; assay: Antiviral activity against wild-type HIV-1 NL4-3 harboring vesicular stomatitis virus glycoprotein infected in HEK293T cells pretreated with cells for 15 mins followed by viral infection measured after 48 hrs by luciferase reporter gene assay; type: functional, cell-based; details: Human immunodeficiency virus 1, NL4-3, HEK-293T
Procedure, shortened: (§1)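 VSV-G-pseudotyped HIV-1 (wild-type or RT mutant) produced by co-transfection of HEK293T cells (calcium phosphate), supernatant harvested 48 h, 0.22 µm filtered, normalised by p24 ELISA to 0.2 ng p24/mL.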

[3] = tested on: Human immunodeficiency virus 1; assay: Ratio of IC50 for HIV-1 NL4-3 harboring RT-K103N/V108I double mutant infected in HEK293T cells co-expressing vesicular stomatitis virus glycoprotein to IC50 for wild-type HIV-1 NL4-3 infected in HEK293T cells co-expressing vesicular stomatitis virus glycoprotein; type: functional, HEK-293T
Procedure, shortened: (§2)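 Fold change: mean IC50 against each RT-mutant VSV-G-pseudotyped virus divided by IC50 against wild-type pseudovirus. Both values come from the same HEK293T assay: 0.2 ng p24/mL inoculum, compound added 15 min before infection, luciferase read-out at 48 h.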

[4] = tested on: Human immunodeficiency virus 1; assay: Ratio of IC50 for HIV-1 NL4-3 harboring RT-Y188L mutant infected in HEK293T cells co-expressing vesicular stomatitis virus glycoprotein to IC50 for wild-type HIV-1 NL4-3 infected in HEK293T cells co-expressing vesicular stomatitis virus glycoprotein; type: functional, HEK-293T; procedure, shortened: as §2
[5] = tested on: Human immunodeficiency virus 1; assay: Ratio of IC50 for HIV-1 NL4-3 harboring RT-Y181C mutant infected in HEK293T cells co-expressing vesicular stomatitis virus glycoprotein to IC50 for wild-type HIV-1 NL4-3 infected in HEK293T cells co-expressing vesicular stomatitis virus glycoprotein; type: functional, HEK-293T; procedure, shortened: as §2
[6] = tested on: Human immunodeficiency virus 1; assay: Ratio of IC50 for HIV-1 NL4-3 harboring RT-K103N mutant infected in HEK293T cells co-expressing vesicular stomatitis virus glycoprotein to IC50 for wild-type HIV-1 NL4-3 infected in HEK293T cells co-expressing vesicular stomatitis virus glycoprotein; type: functional, HEK-293T
[7] = tested on: Human immunodeficiency virus 1; assay: Antiviral activity against HIV-1 NL4-3 harboring RT-K103N/V108I double mutant infected in HEK293T cells coexpressing vesicular stomatitis virus glycoprotein pretreated with cells for 15 mins followed by viral infection measured after 48 hrs by luciferase reporter gene assay; type: functional, cell-based; details: hek-293t; procedure, shortened: as §1
[8] = tested on: Human immunodeficiency virus 1; assay: Antiviral activity against HIV-1 NL4-3 harboring RT-Y188L mutant infected in HEK293T cells coexpressing vesicular stomatitis virus glycoprotein pretreated with cells for 15 mins followed by viral infection measured after 48 hrs by luciferase reporter gene assay; type: functional, cell-based; details: hek-293t; procedure, shortened: as §1
[9] = tested on: Human immunodeficiency virus 1; assay: Antiviral activity against HIV-1 NL4-3 harboring RT-Y181C mutant infected in HEK293T cells coexpressing vesicular stomatitis virus glycoprotein pretreated with cells for 15 mins followed by viral infection measured after 48 hrs by luciferase reporter gene assay; type: functional, cell-based; details: hek-293t; procedure, shortened: as §1
[10] = tested on: Human immunodeficiency virus 1; assay: Antiviral activity against HIV-1 NL4-3 harboring RT-K103N mutant infected in HEK293T cells coexpressing vesicular stomatitis virus glycoprotein pretreated with cells for 15 mins followed by viral infection measured after 48 hrs by luciferase reporter gene assay; type: functional, cell-based; details: hek-293t; procedure, shortened: as §1
[11] = Inhibition of wild-type HIV-1 reverse transcriptase RNA-dependent DNA polymerase activity assessed as reduction in digoxigenin-11-dUTP incorporation using poly(rA)/oligo(dT) as template/primer incubated for 1 hr; design: species or system Human immunodeficiency virus 1
[12] = tested on: Human immunodeficiency virus 1; assay: Ratio of IC50 for HIV-1 NL4-3 harboring RT-K103N/G190A double mutant infected in HEK293T cells co-expressing vesicular stomatitis virus glycoprotein to IC50 for wild-type HIV-1 NL4-3 infected in HEK293T cells co-expressing vesicular stomatitis virus glycoprotein; type: functional, HEK-293T; procedure, shortened: as §2
[13] = tested on: Human immunodeficiency virus 1; assay: Ratio of IC50 for HIV-1 NL4-3 harboring RT-K103N/P225H double mutant infected in HEK293T cells co-expressing vesicular stomatitis virus glycoprotein to IC50 for wild-type HIV-1 NL4-3 infected in HEK293T cells co-expressing vesicular stomatitis virus glycoprotein; type: functional, HEK-293T; procedure, shortened: as §2
[14] = tested on: Human immunodeficiency virus 1; assay: Ratio of IC50 for HIV-1 NL4-3 harboring RT-L100I/K103N double mutant infected in HEK293T cells co-expressing vesicular stomatitis virus glycoprotein to IC50 for wild-type HIV-1 NL4-3 infected in HEK293T cells co-expressing vesicular stomatitis virus glycoprotein; type: functional, HEK-293T; procedure, shortened: as §2
[15] = tested on: Human immunodeficiency virus 1; assay: Antiviral activity against HIV-1 NL4-3 harboring RT-K103N/Y181C double mutant infected in HEK293T cells coexpressing vesicular stomatitis virus glycoprotein pretreated with cells for 15 mins followed by viral infection measured after 48 hrs by luciferase reporter gene assay; type: functional, cell-based; details: hek-293t; procedure, shortened: as §1
[16] = tested on: Human immunodeficiency virus 1; assay: Antiviral activity against HIV-1 NL4-3 harboring RT-K103N/G190A double mutant infected in HEK293T cells coexpressing vesicular stomatitis virus glycoprotein pretreated with cells for 15 mins followed by viral infection measured after 48 hrs by luciferase reporter gene assay; type: functional, cell-based; details: hek-293t; procedure, shortened: as §1
[17] = tested on: Human immunodeficiency virus 1; assay: Antiviral activity against HIV-1 NL4-3 harboring RT-K103N/Y188L double mutant infected in HEK293T cells coexpressing vesicular stomatitis virus glycoprotein pretreated with cells for 15 mins followed by viral infection measured after 48 hrs by luciferase reporter gene assay; type: functional, cell-based; details: hek-293t; procedure, shortened: as §1
[18] = tested on: Human immunodeficiency virus 1; assay: Antiviral activity against HIV-1 NL4-3 harboring RT-K103N/P225H double mutant infected in HEK293T cells coexpressing vesicular stomatitis virus glycoprotein pretreated with cells for 15 mins followed by viral infection measured after 48 hrs by luciferase reporter gene assay; type: functional, cell-based; details: hek-293t; procedure, shortened: as §1
[19] = tested on: Human immunodeficiency virus 1; assay: Antiviral activity against HIV-1 NL4-3 harboring RT-L100I/K103N double mutant infected in HEK293T cells coexpressing vesicular stomatitis virus glycoprotein pretreated with cells for 15 mins followed by viral infection measured after 48 hrs by luciferase reporter gene assay; type: functional, cell-based; details: hek-293t; procedure, shortened: as §1
[20] = tested on: Human immunodeficiency virus 1; assay: Ratio of IC50 for HIV-1 NL4-3 harboring RT-K103N/Y181C double mutant infected in HEK293T cells co-expressing vesicular stomatitis virus glycoprotein to IC50 for wild-type HIV-1 NL4-3 infected in HEK293T cells co-expressing vesicular stomatitis virus glycoprotein; type: functional, HEK-293T; procedure, shortened: as §2
[21] = tested on: Human immunodeficiency virus 1; assay: Ratio of IC50 for HIV-1 NL4-3 harboring RT-K103N/Y188L double mutant infected in HEK293T cells co-expressing vesicular stomatitis virus glycoprotein to IC50 for wild-type HIV-1 NL4-3 infected in HEK293T cells co-expressing vesicular stomatitis virus glycoprotein; type: functional, HEK-293T; procedure, shortened: as §2

SMILES	Activity [1]	IC50 [2] [µM]	Ratio IC50 [3]	Ratio IC50 [4]	Ratio IC50 [5]	Ratio IC50 [6]	IC50 [8] [µM]	other results
Fc1cc(F)cc(Cc2sc(NCc3ccc4c(c3)CCO4)nc2-c2ccc(Cl)cc2Cl)c1	Non-Toxic	0.068	–	–	–	–	–	–
COc1ccccc1Cc1sc(NCc2ccc3c(c2)CCO3)nc1-c1cc(F)cc(F)c1	Non-Toxic	7.32	–	–	–	–	–	–
Fc1cc(F)cc(Cc2sc(NCc3ccc4c(c3)CCO4)nc2-c2ccc(F)cc2F)c1	Non-Toxic	0.0139 to 0.014	218	504	79	14	7	IC50 [7]: 3.9 µM; IC50 [9]: 1.1 µM; IC50 [10]: 0.2 µM
Fc1cc(F)cc(Cc2sc(NCc3ccc4c(c3)CCO4)nc2-c2ccccc2Cl)c1	Non-Toxic	0.01	29	136	39	7.8	1.4	IC50 [7]: 0.3 µM; IC50 [9]: 0.4 µM; IC50 [10]: 0.08 µM; IC50 [11]: 0.025 µM
Clc1ccccc1-c1nc(NCc2ccc3c(c2)CCO3)sc1Cc1c(Cl)cccc1Cl	Non-Toxic	0.022	–	–	–	–	–	–
COc1ccccc1Cc1sc(NCc2ccc3c(c2)CCO3)nc1-c1ccc(Cl)cc1Cl	Non-Toxic	0.088	–	–	–	–	–	–
COc1ccccc1Cc1sc(NCc2ccc3c(c2)CCO3)nc1-c1ccccc1F	Non-Toxic	0.01	–	–	–	–	–	IC50 [11]: 0.02 µM
Fc1ccccc1-c1nc(NCc2ccc3c(c2)CCO3)sc1Cc1c(Cl)cccc1Cl	Non-Toxic	0.032	–	–	–	–	–	–
Fc1cc(F)cc(Cc2sc(NCc3ccc4c(c3)CCO4)nc2-c2ccccc2F)c1	Non-Toxic	0.01	–	–	–	–	–	IC50 [11]: 0.064 µM
Fc1ccc(-c2nc(NCc3ccc4c(c3)CCO4)sc2Cc2c(Cl)cccc2Cl)c(F)c1	Non-Toxic	0.021	–	–	–	–	–	–
COc1ccccc1Cc1sc(NCc2ccc3c(c2)CCO3)nc1-c1ccccc1Cl	Non-Toxic	0.01	–	–	–	–	–	IC50 [11]: 0.014 µM
Clc1ccc(-c2nc(NCc3ccc4c(c3)CCO4)sc2Cc2c(Cl)cccc2Cl)c(Cl)c1	Non-Toxic	0.071	–	–	–	–	–	–
COc1ccccc1Cc1sc(NCc2ccc3c(c2)CCO3)nc1-c1ccc(F)cc1F	Non-Toxic	0.0447 to 0.045	17	>223.7	2.9	6.5	> 10	Ratio IC50 [12]: 11; Ratio IC50 [13]: 23.5; Ratio IC50 [14]: 19.5; IC50 [15]: 0.45 µM; IC50 [7]: 0.76 µM; IC50 [16]: 0.49 µM; IC50 [17]: > 10 µM; IC50 [18]: 1.05 µM; IC50 [19]: 0.87 µM; IC50 [9]: 0.13 µM; IC50 [10]: 0.29 µM; Ratio IC50 [20]: 10.1; Ratio IC50 [21]: >223.7
COc1cccc(Cc2sc(NCc3ccc4c(c3)CCO4)nc2-c2ccccc2)c1	Non-Toxic	0.136	–	–	–	–	–	–
COc1ccccc1Cc1sc(NCc2ccc3c(c2)CCO3)nc1-c1ccccc1	Non-Toxic	0.072	21.3	>223.7	8.8	12.2	> 10	Ratio IC50 [12]: 8.1; Ratio IC50 [13]: 69.2; Ratio IC50 [14]: 73.8; IC50 [15]: 9.56 µM; IC50 [7]: 1.53 µM; IC50 [16]: 0.58 µM; IC50 [17]: > 10 µM; IC50 [18]: 4.98 µM; IC50 [19]: 5.31 µM; IC50 [9]: 0.512 µM; IC50 [10]: 0.88 µM; Ratio IC50 [20]: 132.8; Ratio IC50 [21]: >223.7
COc1ccc(Cc2sc(NCc3ccc4c(c3)CCO4)nc2-c2ccccc2)cc1	Non-Toxic	> 10	–	–	–	–	–	–
Clc1ccc(Cc2sc(NCc3ccc4c(c3)CCO4)nc2-c2ccccc2)cc1	Non-Toxic	> 10	–	–	–	–	–	–
c1ccc(Cc2sc(NCc3ccc4c(c3)CCO4)nc2-c2ccccc2)cc1	Non-Toxic	0.239	–	–	–	–	–	–
Clc1cccc(Cl)c1Cc1sc(NCc2ccc3c(c2)CCO3)nc1-c1ccccc1	Non-Toxic	0.0618 to 0.062	48.5	>161.8	6.3	24.8	> 10	Ratio IC50 [12]: 9.1; Ratio IC50 [13]: >161.8; Ratio IC50 [14]: 81.7; IC50 [15]: > 10 µM; IC50 [7]: 3 µM; IC50 [16]: 0.56 µM; IC50 [17]: > 10 µM; IC50 [18]: > 10 µM; IC50 [19]: 5.05 µM; IC50 [9]: 0.39 µM; IC50 [10]: 1.53 µM; Ratio IC50 [20]: >161.8; Ratio IC50 [21]: >161.8
Fc1cc(F)cc(Cc2sc(NCc3ccc4c(c3)CCO4)nc2-c2ccccc2)c1	Non-Toxic	0.037 to 0.0372	279.6	>268.8	149.5	37.9	> 10	Ratio IC50 [12]: 53.8; Ratio IC50 [13]: 135.2; Ratio IC50 [14]: 31.5; IC50 [15]: > 10 µM; IC50 [7]: 10.4 µM; IC50 [16]: 2 µM; IC50 [17]: > 10 µM; IC50 [18]: 5.03 µM; IC50 [19]: 1.17 µM; IC50 [9]: 5.56 µM; IC50 [10]: 1.41 µM; Ratio IC50 [20]: >268.8; Ratio IC50 [21]: >268.8
Fc1ccc(Cc2sc(NCc3ccc4c(c3)CCO4)nc2-c2ccccc2)cc1	Non-Toxic	5.67	–	–	–	–	–	–
O=C1Nc2ccc(Cl)cc2[C@@](C#CC2CC2)(C(F)(F)F)O1 [EFAVIRENZ]	–	0.00104	–	–	–	–	–	IC50 [15]: 0.0587 µM; IC50 [17]: 13.8 µM; IC50 [19]: 2.49 µM
Cc1ccnc2c1NC(=O)c1cccnc1N2C1CC1 [NEVIRAPINE]	–	–	90	>322	2152	519	> 10	Ratio IC50 [12]: >322; Ratio IC50 [13]: 177; Ratio IC50 [14]: 161; IC50 [15]: > 10 µM; IC50 [16]: > 10 µM; IC50 [17]: > 10 µM; IC50 [19]: 5 µM; IC50 [11]: 2.1 µM; Ratio IC50 [20]: >322; Ratio IC50 [21]: >322

— ChEMBL document CHEMBL3875141, “2,4,5-Trisubstituted thiazole derivatives as HIV-1 NNRTIs effective on both wild-type and mutant HIV-1 reverse transcriptase: Optimization of the substitution of positions 4 and 5” (Eur J Med Chem, 2016)
